Test results from ChEMBL document CHEMBL5113397, “Identification, optimization, and biological evaluation of 3-O-β-chacotriosyl ursolic acid derivatives as novel SARS-CoV-2 entry inhibitors by targeting the prefusion state of spike protein” (Eur J Med Chem, 2022).
Active and inactive are the calls of the source. No cut-off for these calls is given here.

How the values were obtained:
[1] = Selectivity index, ratio of CC50 for cytotoxicity against human HEK293T cells overexpressing human ACE2 to EC50 for antiviral activity against SARS-CoV-2 VSV-G pseudotyped virus infected human HEK293T cells overexpressing ACE2; assay type: toxicity, cell-based; settings: read-out: Ratio CC50/EC50
SARS-CoV-2 [2] = assay: Antiviral activity against pseudovirus SARS-CoV-2 spike protein infected human HEK293T cells overexpressing ACE2 assessed as inhibition on pseudovirus infection at 40 uM incubated for 48 hrs by luciferase assay; assay type: functional; settings: Severe acute respiratory syndrome coronavirus 2, HEK-293T
In short: (§1)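 S plasmid (wild type, or E484K, D614G or N501Y mutant) transfected into 293T cells; PsV-containing supernatant harvested at 48 h. 293T-ACE2 cells seeded 24 h ahead, then given an equal-volume mix of compound dilutions and PsV supernatant for 48 h. Cells lysed and luciferase activity quantified. Mean ± SD of three experiments.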

SARS-CoV-2 [3] = assay: Antiviral activity against pseudovirus SARS-CoV-2 spike protein infected human HEK293T cells overexpressing ACE2 assessed as inhibition on pseudovirus infection at 10 uM incubated for 48 hrs by luciferase assay; assay type: functional; settings: Severe acute respiratory syndrome coronavirus 2, HEK-293T; in short: as §1
SARS-CoV-2 [4] = assay: Antiviral activity against SARS-CoV-2 VSV-G pseudotyped virus infected human HEK293T cells overexpressing ACE2 incubated for 48 hrs by luciferase assay; assay type: functional, organism-based; settings: Severe acute respiratory syndrome coronavirus 2, HEK-293T
SARS-CoV-2 [5] = assay: Antiviral activity against pseudovirus SARS-CoV-2 spike protein infected human HEK293T cells overexpressing ACE2 assessed as inhibition on pseudovirus infection incubated for 48 hrs by luciferase assay; assay type: functional, organism-based; settings: Severe acute respiratory syndrome coronavirus 2, HEK-293T; in short: as §1
SARS-CoV-2 [6] = assay: Antiviral activity against pseudovirus SARS-CoV-2 spike protein with E484K mutant infected human HEK293T cells overexpressing ACE2 assessed as inhibition on pseudovirus infection at 5 to 40 uM incubated for 48 hrs by luciferase assay; assay type: functional, organism-based; settings: Severe acute respiratory syndrome coronavirus 2, dose 5-40 µM; in short: as §1
SARS-CoV-2 [7] = assay: Antiviral activity against pseudovirus SARS-CoV-2 spike protein mutant Omicron variant infected human HEK293T cells overexpressing ACE2 assessed as inhibition on viral entry incubated for 48 hrs by luciferase assay; assay type: functional, organism-based, Severe acute respiratory syndrome coronavirus 2
SARS-CoV-2 [8] = assay: Antiviral activity against pseudovirus spike protein mutant B.1.617.2 SARS-CoV-2 Delta variant infected human HEK293T cells overexpressing ACE2 assessed as inhibition on viral entry incubated for 48 hrs by luciferase assay; assay type: functional, organism-based, Severe acute respiratory syndrome coronavirus 2
SARS-CoV-2 [9] = assay: Antiviral activity against pseudotyped spike protein mutant B.1.1.7 SARS-CoV-2 Alpha variant infected human HEK293T cells overexpressing ACE2 assessed as inhibition on viral entry incubated for 48 hrs by luciferase assay; assay type: functional, organism-based, Severe acute respiratory syndrome coronavirus 2
SARS-CoV-2 [10] = assay: Antiviral activity against pseudotyped spike protein mutant P.10 SARS-CoV-2 Gamma variant infected human HEK293T cells overexpressing ACE2 assessed as inhibition on viral entry incubated for 48 hrs by luciferase assay; assay type: functional, organism-based, Severe acute respiratory syndrome coronavirus 2
SARS-CoV-2 [11] = assay: Antiviral activity against pseudovirus SARS-CoV-2 spike protein with D614G mutant infected human HEK293T cells overexpressing ACE2 assessed as inhibition on pseudovirus infection at 5 to 40 uM incubated for 48 hrs by luciferase assay; assay type: functional, organism-based; settings: Severe acute respiratory syndrome coronavirus 2, dose 5-40 µM; in short: as §1
SARS-CoV-2 [12] = assay: Antiviral activity against pseudovirus SARS-CoV-2 spike protein with N501Y mutant infected human HEK293T cells overexpressing ACE2 assessed as inhibition on pseudovirus infection at 5 to 40 uM incubated for 48 hrs by luciferase assay; assay type: functional, organism-based; settings: Severe acute respiratory syndrome coronavirus 2, dose 5-40 µM; in short: as §1
SARS-CoV-2 [13] = assay: Antiviral activity against pseudotyped spike protein mutant B.1.351 SARS-CoV-2 Beta variant infected human HEK293T cells overexpressing ACE2 assessed as inhibition on viral entry incubated for 48 hrs by luciferase assay; assay type: functional, organism-based, Severe acute respiratory syndrome coronavirus 2

| SMILES | inhibition at 40 µM (SARS-CoV-2 [2]) [%] | inhibition at 10 µM (SARS-CoV-2 [3]) [%] | EC50 (SARS-CoV-2 [5]) [µM] | other results |
| --- | --- | --- | --- | --- |
| C[C@H]1[C@H](C)CC[C@]2(C(=O)NCc3ccccc3)CC[C@]3(C)C(=CC[C@@H]4[C@@]5(C)CC[C@H](O[C@@H]6O[C@H](CO)[C@@H](O[C@@H]7O[C@@H](C)[C@H](O)[C@@H](O)[C@H]7O)[C@H](O)[C@H]6O[C@@H]6O[C@@H](C)[C@H](O)[C@@H](O)[C@H]6O)C(C)(C)[C@@H]5CC[C@]43C)[C@H]12 | 59.2 | 92.5 | 12 | selectivity ratio [1]: > 10; EC50 (SARS-CoV-2 [4]): > 100 µM |
| C[C@H]1[C@H](C)CC[C@]2(C(=O)Nc3ccc(Cc4ccccc4)cc3)CC[C@]3(C)C(=CC[C@@H]4[C@@]5(C)CC[C@H](O[C@@H]6O[C@H](CO)[C@@H](O[C@@H]7O[C@@H](C)[C@H](O)[C@@H](O)[C@H]7O)[C@H](O)[C@H]6O[C@@H]6O[C@@H](C)[C@H](O)[C@@H](O)[C@H]6O)C(C)(C)[C@@H]5CC[C@]43C)[C@H]12 | 10.3 | 19.2 |  |  |
| C[C@H]1[C@H](C)CC[C@]2(C(=O)NCCc3ccccc3)CC[C@]3(C)C(=CC[C@@H]4[C@@]5(C)CC[C@H](O[C@@H]6O[C@H](CO)[C@@H](O[C@@H]7O[C@@H](C)[C@H](O)[C@@H](O)[C@H]7O)[C@H](O)[C@H]6O[C@@H]6O[C@@H](C)[C@H](O)[C@@H](O)[C@H]6O)C(C)(C)[C@@H]5CC[C@]43C)[C@H]12 | 28.2 | 49.5 |  |  |
| C[C@H]1[C@H](C)CC[C@]2(C(=O)Nc3ccc(-c4ccccc4)cc3)CC[C@]3(C)C(=CC[C@@H]4[C@@]5(C)CC[C@H](O[C@@H]6O[C@H](CO)[C@@H](O[C@@H]7O[C@@H](C)[C@H](O)[C@@H](O)[C@H]7O)[C@H](O)[C@H]6O[C@@H]6O[C@@H](C)[C@H](O)[C@@H](O)[C@H]6O)C(C)(C)[C@@H]5CC[C@]43C)[C@H]12 | 16.9 | 27.4 |  |  |
| COc1cccc(OC)c1NC(=O)[C@]12CC[C@@H](C)[C@H](C)[C@H]1C1=CC[C@@H]3[C@@]4(C)CC[C@H](O[C@@H]5O[C@H](CO)[C@@H](O[C@@H]6O[C@@H](C)[C@H](O)[C@@H](O)[C@H]6O)[C@H](O)[C@H]5O[C@@H]5O[C@@H](C)[C@H](O)[C@@H](O)[C@H]5O)C(C)(C)[C@@H]4CC[C@@]3(C)[C@]1(C)CC2 | 46.8 | 96.8 | 9.84 | inhibition (SARS-CoV-2 [6]): Active; EC50 (SARS-CoV-2 [7]): 7.23 µM; EC50 (SARS-CoV-2 [8]): 1.78 µM; selectivity ratio [1]: > 10.2; EC50 (SARS-CoV-2 [9]): 7.68 µM; EC50 (SARS-CoV-2 [10]): 2.66 µM; inhibition (SARS-CoV-2 [11]): Active; EC50 (SARS-CoV-2 [4]): > 100 µM; inhibition (SARS-CoV-2 [12]): Active; EC50 (SARS-CoV-2 [13]): 11.6 µM |
| C[C@H]1[C@H](C)CC[C@]2(C(=O)Nc3ccc4c(c3)OCCO4)CC[C@]3(C)C(=CC[C@@H]4[C@@]5(C)CC[C@H](O[C@@H]6O[C@H](CO)[C@@H](O[C@@H]7O[C@@H](C)[C@H](O)[C@@H](O)[C@H]7O)[C@H](O)[C@H]6O[C@@H]6O[C@@H](C)[C@H](O)[C@@H](O)[C@H]6O)C(C)(C)[C@@H]5CC[C@]43C)[C@H]12 | -2.49 | 30.4 |  |  |
| COc1ccc(CNC(=O)[C@]23CC[C@@H](C)[C@H](C)[C@H]2C2=CC[C@@H]4[C@@]5(C)CC[C@H](O[C@@H]6O[C@H](CO)[C@@H](O[C@@H]7O[C@@H](C)[C@H](O)[C@@H](O)[C@H]7O)[C@H](O)[C@H]6O[C@@H]6O[C@@H](C)[C@H](O)[C@@H](O)[C@H]6O)C(C)(C)[C@@H]5CC[C@@]4(C)[C@]2(C)CC3)cc1 | 36.3 | 85.7 | 11.8 | selectivity ratio [1]: > 10; EC50 (SARS-CoV-2 [4]): > 100 µM |
| C[C@H]1[C@H](C)CC[C@]2(C(=O)Nc3ccc4c(cnn4C)c3)CC[C@]3(C)C(=CC[C@@H]4[C@@]5(C)CC[C@H](O[C@@H]6O[C@H](CO)[C@@H](O[C@@H]7O[C@@H](C)[C@H](O)[C@@H](O)[C@H]7O)[C@H](O)[C@H]6O[C@@H]6O[C@@H](C)[C@H](O)[C@@H](O)[C@H]6O)C(C)(C)[C@@H]5CC[C@]43C)[C@H]12 | 41.1 | 51.9 |  |  |
| C[C@H]1[C@H](C)CC[C@]2(C(=O)Nc3ccc4sccc4c3)CC[C@]3(C)C(=CC[C@@H]4[C@@]5(C)CC[C@H](O[C@@H]6O[C@H](CO)[C@@H](O[C@@H]7O[C@@H](C)[C@H](O)[C@@H](O)[C@H]7O)[C@H](O)[C@H]6O[C@@H]6O[C@@H](C)[C@H](O)[C@@H](O)[C@H]6O)C(C)(C)[C@@H]5CC[C@]43C)[C@H]12 | -31.8 | -21.7 |  |  |
| C[C@H]1[C@H](C)CC[C@]2(C(=O)Nc3ccc4ccccc4c3)CC[C@]3(C)C(=CC[C@@H]4[C@@]5(C)CC[C@H](O[C@@H]6O[C@H](CO)[C@@H](O[C@@H]7O[C@@H](C)[C@H](O)[C@@H](O)[C@H]7O)[C@H](O)[C@H]6O[C@@H]6O[C@@H](C)[C@H](O)[C@@H](O)[C@H]6O)C(C)(C)[C@@H]5CC[C@]43C)[C@H]12 | -7.27 | 14.5 |  |  |
| COc1ccccc1NC(=O)[C@]12CC[C@@H](C)[C@H](C)[C@H]1C1=CC[C@@H]3[C@@]4(C)CC[C@H](O[C@@H]5O[C@H](CO)[C@@H](O[C@@H]6O[C@@H](C)[C@H](O)[C@@H](O)[C@H]6O)[C@H](O)[C@H]5O[C@@H]5O[C@@H](C)[C@H](O)[C@@H](O)[C@H]5O)C(C)(C)[C@@H]4CC[C@@]3(C)[C@]1(C)CC2 |  |  | 10.7 | selectivity ratio [1]: 4.05 |
| C[C@H]1[C@H](C)CC[C@]2(C(=O)NC(c3ccccc3)c3ccccc3)CC[C@]3(C)C(=CC[C@@H]4[C@@]5(C)CC[C@H](O[C@@H]6O[C@H](CO)[C@@H](O[C@@H]7O[C@@H](C)[C@H](O)[C@@H](O)[C@H]7O)[C@H](O)[C@H]6O[C@@H]6O[C@@H](C)[C@H](O)[C@@H](O)[C@H]6O)C(C)(C)[C@@H]5CC[C@]43C)[C@H]12 | 0.47 | 1.58 |  |  |
| O=C(/C=C/c1ccc(O)c2oc(-c3ccc(O)c(O)c3)cc12)O[C@H](Cc1ccc(O)c(O)c1)C(=O)O | 80.2 | 98.3 |  |  |
| C[C@H]1[C@H](C)CC[C@]2(C(=O)Nc3ccccc3Cl)CC[C@]3(C)C(=CC[C@@H]4[C@@]5(C)CC[C@H](O[C@@H]6O[C@H](CO)[C@@H](O[C@@H]7O[C@@H](C)[C@H](O)[C@@H](O)[C@H]7O)[C@H](O)[C@H]6O[C@@H]6O[C@@H](C)[C@H](O)[C@@H](O)[C@H]6O)C(C)(C)[C@@H]5CC[C@]43C)[C@H]12 |  |  | 12.7 |  |
| C[C@H]1[C@H](C)CC[C@]2(C(=O)Nc3ccc4ncccc4c3)CC[C@]3(C)C(=CC[C@@H]4[C@@]5(C)CC[C@H](O[C@@H]6O[C@H](CO)[C@@H](O[C@@H]7O[C@@H](C)[C@H](O)[C@@H](O)[C@H]7O)[C@H](O)[C@H]6O[C@@H]6O[C@@H](C)[C@H](O)[C@@H](O)[C@H]6O)C(C)(C)[C@@H]5CC[C@]43C)[C@H]12 | 27.4 | 33.1 |  |  |
| C[C@H]1[C@H](C)CC[C@]2(C(=O)N3CCc4ccccc4C3)CC[C@]3(C)C(=CC[C@@H]4[C@@]5(C)CC[C@H](O[C@@H]6O[C@H](CO)[C@@H](O[C@@H]7O[C@@H](C)[C@H](O)[C@@H](O)[C@H]7O)[C@H](O)[C@H]6O[C@@H]6O[C@@H](C)[C@H](O)[C@@H](O)[C@H]6O)C(C)(C)[C@@H]5CC[C@]43C)[C@H]12 | 32.5 | 58.7 |  |  |
